Legend:
Mus musculus [1] = assay: Toxicity in male CDF1 mouse allografted with mouse P388 cells assessed as animal survival at 100 mg/kg, ip administered daily for 9 days as saline with Tween-80 solution starting 24 hrs after tumor inoculation; format: organism-based; parameters: dose 100 mg/kg, route intraperitoneal; settings: in vivo
How it was run: (§1)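 P-388 leukemia ascitic fluid implanted ip. Compound dosed ip in saline with Tween-80 vehicle, once daily for nine doses from 24 h after tumor inoculation. Acute toxicity scored as toxicity-day survivors per group. Survival was followed up to 30 days, with 30-day survival counted as "cure". Follows NCI screening protocols.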

P388 [2] = assay: Antitumor activity against mouse P388 cells allografted in female CDF1 mouse assessed as disease cures by measuring 30-days host survival at 400 mg/kg, ip administered daily for 9 days as saline with Tween-80 solution starting 24 hrs after tumor inoculation relative to control; format: functional; settings: route intraperitoneal
How it was run: (§2)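 P388 ascitic cell inoculum given ip to CDF1 mice of the sex in each line. Nine daily ip doses in saline with Tween-80 as vehicle, starting 24 h after inoculation. Median survival time expressed as %T/C (>125 significant); "cure" defined as 30-day survival.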

P388 [3] = assay: Antitumor activity against mouse P388 cells allografted in female CDF1 mouse assessed as disease cures by measuring 30-days host survival at 200 mg/kg, ip administered daily for 9 days as saline with Tween-80 solution starting 24 hrs after tumor inoculation relative to control; format: functional; settings: route intraperitoneal; how it was run: as §2
P388 [4] = assay: Antitumor activity against mouse P388 cells allografted in female CDF1 mouse assessed as disease cures by measuring 30-days host survival at 100 mg/kg, ip administered daily for 9 days as saline with Tween-80 solution starting 24 hrs after tumor inoculation relative to control; format: functional; settings: route intraperitoneal; how it was run: as §2
P388 [5] = assay: Antitumor activity against mouse P388 cells allografted in female CDF1 mouse assessed as disease cures by measuring 30-days host survival at 50 mg/kg, ip administered daily for 9 days as saline with Tween-80 solution starting 24 hrs after tumor inoculation relative to control; format: functional; settings: route intraperitoneal; how it was run: as §2
P388 [6] = assay: Antitumor activity against mouse P388 cells allografted in female CDF1 mouse assessed as disease cures by measuring 30-days host survival at 25 mg/kg, ip administered daily for 9 days as saline with Tween-80 solution starting 24 hrs after tumor inoculation relative to control; format: functional; settings: route intraperitoneal; how it was run: as §2
P388 [7] = assay: Antitumor activity against mouse P388 cells allografted in male CDF1 mouse assessed as disease cures by measuring 30-days host survival at 50 mg/kg, ip administered daily for 9 days as saline with Tween-80 solution starting 24 hrs after tumor inoculation relative to control; format: functional; settings: route intraperitoneal; how it was run: as §2
P388 [8] = assay: Antitumor activity against mouse P388 cells allografted in male CDF1 mouse assessed as disease cures by measuring 30-days host survival at 25 mg/kg, ip administered daily for 9 days as saline with Tween-80 solution starting 24 hrs after tumor inoculation relative to control; format: functional; settings: route intraperitoneal; how it was run: as §2
P388 [9] = assay: Antitumor activity against mouse P388 cells allografted in male CDF1 mouse assessed as disease cures by measuring 30-days host survival at 100 mg/kg, ip administered daily for 9 days as saline with Tween-80 solution starting 24 hrs after tumor inoculation relative to control; format: functional; settings: route intraperitoneal; how it was run: as §2
P388 [10] = assay: Antitumor activity against mouse P388 cells allografted in female CDF1 mouse assessed as change in body weight at 400 mg/kg, ip administered daily for 9 days as saline with Tween-80 solution starting 24 hrs after tumor inoculation; format: functional; settings: route intraperitoneal
How it was run: (§3)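 Ascitic fluid carrying P388 cells was inoculated ip. Compound was given ip in nine daily doses, starting 24 h after inoculation, in Klucel (hydroxypropylcellulose) suspension or in saline with Tween-80. Body-weight difference (treated minus control) was recorded on day 5. Survival was scored as %T/C of median survival time, and 30-day survival counted as cure.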

P388 [11] = assay: Antitumor activity against mouse P388 cells allografted in female CDF1 mouse assessed as change in body weight at 200 mg/kg, ip administered daily for 9 days as saline with Tween-80 solution starting 24 hrs after tumor inoculation; format: functional; settings: route intraperitoneal; how it was run: as §3
P388 [12] = assay: Antitumor activity against mouse P388 cells allografted in female CDF1 mouse assessed as change in body weight at 100 mg/kg, ip administered daily for 9 days as saline with Tween-80 solution starting 24 hrs after tumor inoculation; format: functional; settings: route intraperitoneal; how it was run: as §3
P388 [13] = assay: Antitumor activity against mouse P388 cells allografted in female CDF1 mouse assessed as change in body weight at 50 mg/kg, ip administered daily for 9 days as saline with Tween-80 solution starting 24 hrs after tumor inoculation; format: functional; settings: route intraperitoneal; how it was run: as §3
P388 [14] = assay: Antitumor activity against mouse P388 cells allografted in female CDF1 mouse assessed as change in body weight at 25 mg/kg, ip administered daily for 9 days as saline with Tween-80 solution starting 24 hrs after tumor inoculation; format: functional; settings: route intraperitoneal; how it was run: as §3
P388 [15] = assay: Antitumor activity against mouse P388 cells allografted in male CDF1 mouse assessed as change in body weight at 50 mg/kg, ip administered daily for 9 days as saline with Tween-80 solution starting 24 hrs after tumor inoculation; format: functional; settings: route intraperitoneal; how it was run: as §3
P388 [16] = assay: Antitumor activity against mouse P388 cells allografted in male CDF1 mouse assessed as change in body weight at 25 mg/kg, ip administered daily for 9 days as saline with Tween-80 solution starting 24 hrs after tumor inoculation; format: functional; settings: route intraperitoneal; how it was run: as §3
P388 [17] = assay: Antitumor activity against mouse P388 cells allografted in male CDF1 mouse assessed as change in body weight at 100 mg/kg, ip administered daily for 9 days as saline with Tween-80 solution starting 24 hrs after tumor inoculation; format: functional; settings: route intraperitoneal; how it was run: as §3
Mus musculus [18] = assay: Toxicity in female CDF1 mouse allografted with mouse P388 cells assessed as animal survival at 200 mg/kg, ip administered daily for 9 days as saline with Tween-80 solution starting 24 hrs after tumor inoculation; format: organism-based; parameters: dose 200 mg/kg, route intraperitoneal; settings: in vivo; how it was run: as §1
Mus musculus [19] = assay: Toxicity in female CDF1 mouse allografted with mouse P388 cells assessed as animal survival at 100 mg/kg, ip administered daily for 9 days as saline with Tween-80 solution starting 24 hrs after tumor inoculation; format: organism-based; parameters: dose 100 mg/kg, route intraperitoneal; settings: in vivo; how it was run: as §1
Mus musculus [20] = assay: Toxicity in female CDF1 mouse allografted with mouse P388 cells assessed as animal survival at 50 mg/kg, ip administered daily for 9 days as saline with Tween-80 solution starting 24 hrs after tumor inoculation; format: organism-based; parameters: dose 50 mg/kg, route intraperitoneal; settings: in vivo; how it was run: as §1
Mus musculus [21] = assay: Toxicity in female CDF1 mouse allografted with mouse P388 cells assessed as animal survival at 25 mg/kg, ip administered daily for 9 days as saline with Tween-80 solution starting 24 hrs after tumor inoculation; format: organism-based; parameters: dose 25 mg/kg, route intraperitoneal; settings: in vivo; how it was run: as §1
Mus musculus [22] = assay: Toxicity in male CDF1 mouse allografted with mouse P388 cells assessed as animal survival at 50 mg/kg, ip administered daily for 9 days as saline with Tween-80 solution starting 24 hrs after tumor inoculation; format: organism-based; parameters: dose 50 mg/kg, route intraperitoneal; settings: in vivo; how it was run: as §1

CCCCNC(=O)OCc1c(COC(=O)NCCCC)c(-c2ccc(Cl)c(Cl)c2)n2c1CCC2
Activity (Mus musculus [1]): Non-toxic | T/C (P388 [2]): 84% | T/C (P388 [3]): 163% | T/C (P388 [4]): 181% | T/C (P388 [5]): 171% | T/C (P388 [6]): 159% | T/C (P388 [7]): 137% | T/C (P388 [8]): 138% | T/C (P388 [9]): 160% | Activity (P388 [10]): -3.6 g | Activity (P388 [11]): -3.2 g | Activity (P388 [12]): -2 g | Activity (P388 [13]): -1.9 g | Activity (P388 [14]): -1.2 g | Activity (P388 [15]): -1.1 g | Activity (P388 [16]): -1.9 g | Activity (P388 [17]): -0.4 g | Activity (Mus musculus [18]): Non-toxic | Activity (Mus musculus [19]): Non-toxic | Activity (Mus musculus [20]): Non-toxic | Activity (Mus musculus [21]): Non-toxic | Activity (Mus musculus [22]): Non-toxic

— ChEMBL document CHEMBL3244396, “Synthesis and antileukemic activity of 5-substituted 2,3-dihydro-6,7-bis(hydroxymethyl)-1H-pyrrolizine diesters” (J Med Chem, 1977)
